The values below come from ChEMBL document CHEMBL1139240, “Synthesis, cytotoxic activity, DNA topoisomerase-II inhibition, molecular modeling and structure-activity relationship of 9-anilinothiazolo[5,4-b]quinoline derivatives” (Bioorg Med Chem, 2009).

In one assay the test system is SW480. As to the kind of experiment: Cytotoxicity against human SW480 cells after 72 hrs by MTT assay. Type of assay: functional, cell-based. The following applies: SW480, 72 h. In outline: (§1)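 Cells seeded at 4.5 to 5.0 × 10^4 cells/mL/well in 24-well plates, exposed to compounds in DMSO for 72 h. MTT in PBS pH 7.2 added, formazan dissolved in DMSO, absorbance read at 540 nm. % growth inhibition = (1 − treated/untreated absorbance) × 100. Three independent experiments in quadruplicate.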

A further assay has as its system HeLa. As to the kind of experiment: Cytotoxicity against human HeLa cells after 72 hrs by MTT assay. It is filed as functional, cell-based. The procedure, abridged:
as §1

In the next assay the test system is SW-620. The assay is described as follows: Cytotoxicity against human SW620 cells after 72 hrs by MTT assay. It is filed as functional, cell-based. The following applies: SW-620, 72 h. In outline:
as §1

Another assay concerns K562. The assay is described as follows: Cytotoxicity against human K562 cells after 72 hrs by MTT assay. Type of assay: functional, cell-based. The following applies: K562, 72 h. In outline: as §1
Assay [1] addresses DNA topoisomerase 2-alpha (Homo sapiens, UniProt P11388). The assay is described as follows: Inhibition of human DNA topoisomerase 2-mediated Crithidia fasciculata kDNA decatenation using ethidium bromide staining by agarose gel electrophoresis. In outline: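 Crithidia fasciculata kDNA (5 µg/mL) with 4 units human Topo II in 30 mM Tris–HCl pH 7.6, 60 mM NaCl, 8 mM MgCl2, 15 mM 2-mercaptoethanol, 3 mM ATP, 8% DMSO, 30 min at 37 °C. Proteinase K follows, then chloroform/isoamyl extraction and agarose gel with ethidium bromide. Decatenated plus linear DNA quantified densitometrically as % of total. Screened at 160 µM, IC50 from 1–160 µM curves.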

Each structure is given as a SMILES string.

Chain of DNA topoisomerase 2-alpha (P11388 whole entry): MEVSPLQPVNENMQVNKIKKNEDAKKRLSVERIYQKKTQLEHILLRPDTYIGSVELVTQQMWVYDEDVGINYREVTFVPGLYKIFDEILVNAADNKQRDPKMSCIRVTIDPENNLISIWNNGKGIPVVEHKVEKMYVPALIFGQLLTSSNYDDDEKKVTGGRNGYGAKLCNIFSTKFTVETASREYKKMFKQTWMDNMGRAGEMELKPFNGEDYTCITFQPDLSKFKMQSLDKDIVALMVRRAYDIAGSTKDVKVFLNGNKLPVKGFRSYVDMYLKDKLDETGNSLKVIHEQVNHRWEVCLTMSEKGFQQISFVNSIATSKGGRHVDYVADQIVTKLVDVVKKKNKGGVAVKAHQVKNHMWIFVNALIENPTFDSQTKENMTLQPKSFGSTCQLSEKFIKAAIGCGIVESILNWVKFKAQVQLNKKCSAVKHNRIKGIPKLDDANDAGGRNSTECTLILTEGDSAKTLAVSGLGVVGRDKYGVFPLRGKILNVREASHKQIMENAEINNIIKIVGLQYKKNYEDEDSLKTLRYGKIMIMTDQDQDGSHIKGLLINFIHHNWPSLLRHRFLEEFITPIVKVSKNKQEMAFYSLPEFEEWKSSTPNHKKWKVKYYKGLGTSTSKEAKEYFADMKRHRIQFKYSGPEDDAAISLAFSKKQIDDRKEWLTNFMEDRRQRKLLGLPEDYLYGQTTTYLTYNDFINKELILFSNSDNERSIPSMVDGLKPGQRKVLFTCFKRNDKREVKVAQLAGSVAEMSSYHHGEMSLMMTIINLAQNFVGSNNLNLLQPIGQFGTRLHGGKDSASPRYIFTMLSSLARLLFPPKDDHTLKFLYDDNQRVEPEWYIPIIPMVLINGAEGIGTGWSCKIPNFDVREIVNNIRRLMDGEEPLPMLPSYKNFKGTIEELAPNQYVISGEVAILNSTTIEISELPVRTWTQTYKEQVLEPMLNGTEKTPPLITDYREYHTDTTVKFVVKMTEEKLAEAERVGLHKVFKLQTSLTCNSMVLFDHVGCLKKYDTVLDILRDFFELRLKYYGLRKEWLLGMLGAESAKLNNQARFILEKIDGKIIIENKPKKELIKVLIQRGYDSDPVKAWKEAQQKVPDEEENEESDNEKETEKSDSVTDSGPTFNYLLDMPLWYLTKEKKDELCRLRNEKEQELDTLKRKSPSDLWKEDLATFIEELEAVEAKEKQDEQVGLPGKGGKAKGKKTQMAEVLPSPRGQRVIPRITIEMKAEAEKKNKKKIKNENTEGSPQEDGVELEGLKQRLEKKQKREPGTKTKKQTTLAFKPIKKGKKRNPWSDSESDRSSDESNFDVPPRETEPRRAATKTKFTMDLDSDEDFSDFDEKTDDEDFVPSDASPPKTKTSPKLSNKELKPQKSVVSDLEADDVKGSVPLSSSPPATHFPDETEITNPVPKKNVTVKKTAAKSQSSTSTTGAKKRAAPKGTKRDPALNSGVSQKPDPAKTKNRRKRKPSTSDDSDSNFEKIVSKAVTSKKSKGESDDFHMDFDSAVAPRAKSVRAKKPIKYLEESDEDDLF

Consider `CSc1nc2c(Nc3cccc(C(C)=O)c3)c3ccccc3nc2s1`, for which the half-maximal inhibitory concentration (IC50) in the assay with SW480, in the assay with HeLa, with SW-620 and in the assay on K562 was over 80 µM in each case.
As for `Clc1c2ccccc2nc2sc(N3CCOCC3)nc12`, the IC50 in the assay with SW480, in the assay on HeLa, with SW-620 and in the assay on K562 was over 80 µM each time.
With `CCN(CC)CCNc1nc2c(Nc3ccc(C#N)cc3)c3ccccc3nc2s1`, the half-maximal inhibitory concentration (IC50) with SW480 stood at 14.2 µM; in the assay with HeLa, 15.2 µM; in the assay with SW-620, 16.5 µM; in the assay with K562 it was 8.36 µM.
In the case of `CCN(CC)CCNc1nc2c(Nc3cccc(OC)c3)c3ccccc3nc2s1`, the IC50 was found to be 11.5 µM in the assay on SW480, 19.2 µM in the assay with HeLa, 20 µM in the assay with SW-620 and 23.5 µM in the assay with K562.
`CSc1nc2c(Nc3cccc(C(F)(F)F)c3)c3ccccc3nc2s1`: the IC50 was 65.1 µM in the assay with SW480; 43.3 µM in the assay with HeLa; 62.3 µM with SW-620; 15.4 µM in assay [1]; 67.1 µM with K562.
`CCN(CC)CCNc1nc2c(Nc3cccc(C#N)c3)c3ccccc3nc2s1`: the IC50 in the assay on SW480 is 13.1 µM; in the assay with HeLa, 13.3 µM; in the assay with SW-620, 14.6 µM; in the assay on K562 it was 12.5 µM.
For `CCN(CC)CCNc1nc2c(Nc3ccc(Cl)cc3)c3ccccc3nc2s1`, in that order: 12.6 µM, 10.2 µM, 12.2 µM and 7.26 µM.
Turning to `CN1CCN(c2nc3c(Cl)c4ccccc4nc3s2)CC1`, the IC50 in the assay with SW480, in the assay on HeLa, in the assay on SW-620 and with K562 was over 80 µM in each case.
For `CCN(CC)CCCNc1nc2c(Nc3ccc(Cl)cc3)c3ccccc3nc2s1`, the half-inhibitory concentration (IC50) amounted to 4.92 µM with SW480, 8.82 µM with HeLa, 7.48 µM in the assay with SW-620 and 3.36 µM with K562.
For the molecule `CSc1nc2c(Nc3cccc(NC(C)=O)c3)c3ccccc3nc2s1`, the IC50 in the assay on SW480 was over 80 µM; with HeLa, over 80 µM; in the assay with SW-620, over 80 µM; in assay [1], 29.6 µM; with K562, over 80 µM.
Regarding `CCOC(=O)c1cccc(Nc2c3ccccc3nc3sc(SC)nc23)c1`, the 50% inhibitory concentration (IC50) in the assay on SW480, in the assay on HeLa, in the assay on SW-620 and in the assay on K562 was over 80 µM throughout.
Consider `CCN(CC)CCCNc1nc2c(Nc3ccccc3)c3ccccc3nc2s1`, for which the IC50 in the assay with SW480 turned out to be 6.9 µM; in the assay with HeLa it was 6.27 µM; in the assay with SW-620, 16.6 µM; with K562, 7.52 µM.
In the case of `CSc1nc2c(Nc3ccc(Cl)cc3)c3ccccc3nc2s1`, the IC50 is over 80 µM in the assay with SW480; over 80 µM in the assay on HeLa; over 80 µM in the assay on SW-620; 20.5 µM in assay [1]; 79.5 µM in the assay with K562.
Consider `CCN(CC)CCCNc1nc2c(Nc3cccc(Cl)c3)c3ccccc3nc2s1`, for which the IC50 in the assay on SW480 is 7.91 µM; in the assay on HeLa it was 7.46 µM; in the assay with SW-620, 10.2 µM; in assay [1], 40.9 µM; in the assay with K562 it was 9.84 µM.
For the molecule `Clc1c2ccccc2nc2sc(N3CCCCC3)nc12`, the IC50 in the assay with SW480, in the assay on HeLa, in the assay on SW-620 and in the assay on K562 was over 80 µM in each case.
Regarding `CN1CCN(c2nc3c(Nc4ccccc4)c4ccccc4nc3s2)CC1`, the IC50 was 41.8 µM with SW480, 60.7 µM in the assay with HeLa, over 80 µM in the assay on SW-620 and 73 µM with K562.
With `CCN(CC)CCCNc1nc2c(Nc3cccc(C#N)c3)c3ccccc3nc2s1`, the IC50 in the assay on SW480 stood at 11.5 µM; in the assay with HeLa, 19.2 µM; in the assay with SW-620 it was 19.7 µM; in the assay on K562, 12.9 µM.
For `COc1ccc(Nc2c3cc(F)ccc3nc3sc(SC)nc23)cc1`, in that order: over 80 µM, over 80 µM, over 80 µM and 54.9 µM.
The matching figures for `CCN(CC)CCCNc1nc2c(Nc3ccc(C#N)cc3)c3ccccc3nc2s1`: 22.7 µM, 24.2 µM, 29.2 µM and 12.9 µM.
Turning to `CSc1nc2c(Nc3ccc(C#N)cc3)c3cc(F)ccc3nc2s1`, the IC50 with SW480, in the assay on HeLa and in the assay with SW-620 was over 80 µM throughout.
As for `COc1cc(NS(C)(=O)=O)ccc1Nc1c2ccccc2nc2ccccc12` [AMSACRINE], the IC50 was 27.7 µM with SW480; 9.5 µM in the assay with HeLa; 16.7 µM in the assay on SW-620; 9.94 µM in assay [1]; 19.9 µM in the assay on K562.
With `CSc1nc2c(Nc3ccccc3)c3cc(F)ccc3nc2s1`, the IC50 in the assay with SW480, in the assay on HeLa, in the assay with SW-620 and in the assay with K562 was over 80 µM each time.
For `CCN(CC)CCNc1nc2c(Nc3ccccc3)c3ccccc3nc2s1`, the concentration for half-maximal inhibition (IC50) in the assay with SW480 stood at 37.7 µM; in the assay on HeLa, 16 µM; in the assay with SW-620 it was 21.6 µM; in assay [1], 169 µM; in the assay on K562 it was 16.8 µM.
As to `c1ccc(Nc2c3ccccc3nc3sc(N4CCCCC4)nc23)cc1`, the IC50 in the assay with SW480, with HeLa, with SW-620 and with K562 was over 80 µM throughout.
With `CSc1nc2c(Nc3cccc(N)c3)c3ccccc3nc2s1`, the IC50 is over 80 µM in the assay with SW480; over 80 µM with HeLa; over 80 µM in the assay with SW-620; 16.7 µM in assay [1]; over 80 µM in the assay with K562.
`CSc1nc2c(Nc3cccc(O)c3)c3ccccc3nc2s1`: the IC50 in the assay on SW480 was over 80 µM; in the assay on HeLa it was over 80 µM; in the assay on SW-620, over 80 µM; in assay [1] it was 64.3 µM; in the assay with K562 it was over 80 µM.
As for `COc1cccc(Nc2c3cc(F)ccc3nc3sc(SC)nc23)c1`, the IC50 in the assay with SW480 was 13.7 µM; with HeLa, 15.8 µM; in the assay with SW-620, 12.2 µM.
For the molecule `CNc1cccc(Nc2c3ccccc3nc3sc(SC)nc23)c1`, the IC50 with SW480 was over 80 µM; in the assay with HeLa, 46.2 µM; in the assay with SW-620, over 80 µM; in assay [1], 12.3 µM; in the assay on K562 it was 46.9 µM.
Consider `CSc1nc2c(Nc3cccc(C#N)c3)c3cc(F)ccc3nc2s1`, for which the IC50 in the assay with SW480 was over 80 µM; in the assay with HeLa, over 80 µM; in the assay on SW-620 it was over 80 µM; in the assay with K562, 55.4 µM.
With `CSc1nc2c(Nc3cc(N)cc(CO)c3)c3ccccc3nc2s1`, the IC50 in the assay with SW480 was over 80 µM; in the assay with HeLa it was over 80 µM; in the assay with SW-620 it was over 80 µM; in assay [1], 18 µM; in the assay with K562 it was over 80 µM.
With `CSc1nc2c(Nc3cccc(/C(C)=N\O)c3)c3ccccc3nc2s1`, the concentration for half-maximal inhibition (IC50) in the assay with SW480 was 37.3 µM; in the assay with HeLa, 34.2 µM; in the assay with SW-620, 39.4 µM; with K562, 32.8 µM.
For `CSc1nc2c(Nc3cccc(Cl)c3)c3ccccc3nc2s1`, the IC50 was over 80 µM with SW480; 69.4 µM in the assay on HeLa; over 80 µM with SW-620; 21.2 µM in assay [1]; 80.3 µM with K562.
As to `CCN(CC)CCNc1nc2c(Nc3cccc(Cl)c3)c3ccccc3nc2s1`, the IC50 stood at 14.3 µM in the assay on SW480, 9.12 µM with HeLa, 17.8 µM in the assay with SW-620 and 12.2 µM with K562.
For `CCN(CC)CCNc1nc2c(Nc3ccc(OC)cc3)c3ccccc3nc2s1`, in that order: 12 µM, 13.6 µM, 16.4 µM and 10.9 µM.
For `CSc1nc2c(Nc3ccccc3)c3ccccc3nc2s1`, in that order: over 80 µM, over 80 µM, over 80 µM and over 80 µM.
Regarding `c1ccc(Nc2c3ccccc3nc3sc(N4CCOCC4)nc23)cc1`, the IC50 in the assay with SW480, in the assay on HeLa, in the assay with SW-620 and in the assay with K562 was over 80 µM throughout.
